Source: PubChem BioAssay (several laboratories)
Compounds with a hit are over-represented: about 27% of the library has one in this group of screens.
CYP2C19 act = activators of human cytochrome P450 2C19 | activation factor at 5 µM | 96,000 tested, under 10 active | P33261 | recombinant CYP2C19, luciferin-H EGE luminescence; active compounds read high; 0 = fully inhibited enzyme, 1 = untreated enzyme;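 active = activation factor of at least 2 at 5 µM in the primary screen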;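 note: 0 = wells with 2.5 mM tranylcypromine and 1 = vehicle-only wells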
Cav3 T inh = human Cav3.2 channel inhibition, primary screen; O95180; Cav3.2-expressing cells, Fluo-4 calcium fluorescence FDSS; active compounds read low; B-score at 10 µM; hit rate 4% among 100,000;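 active = single-dose well whose peak fluorescence ratio is a statistical outlier from its plate by either plate-standardised score or position-corrected B-score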
CYP2C19 inh = blocks human cytochrome P450 2C19; hit rate 21% among 96,000; inhibition, % at 5 µM; CYP2C19 Supersomes, luciferin-H EGE luminescence, 30 min; AID 778; P33261;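 active = CYP2C19 inhibition above a set limit at 5 µM in the primary screen, cut at about 50% in these data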;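 note: plate controls were negative control wells for no effect and 2.5 mM tranylcypromine positive control for full effect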
CYP2C9 inhib = human CYP2C9 inhibition; P11712; CYP2C9 Supersomes, luciferin-H conversion, luminescence; inhibition, % at 5 µM; hit rate 20% among 96,000;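 active = blocking of liver enzyme CYP2C9 beyond about 50% at 5 µM, limit read from the data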
Target sequence (P11712 whole entry, looked up): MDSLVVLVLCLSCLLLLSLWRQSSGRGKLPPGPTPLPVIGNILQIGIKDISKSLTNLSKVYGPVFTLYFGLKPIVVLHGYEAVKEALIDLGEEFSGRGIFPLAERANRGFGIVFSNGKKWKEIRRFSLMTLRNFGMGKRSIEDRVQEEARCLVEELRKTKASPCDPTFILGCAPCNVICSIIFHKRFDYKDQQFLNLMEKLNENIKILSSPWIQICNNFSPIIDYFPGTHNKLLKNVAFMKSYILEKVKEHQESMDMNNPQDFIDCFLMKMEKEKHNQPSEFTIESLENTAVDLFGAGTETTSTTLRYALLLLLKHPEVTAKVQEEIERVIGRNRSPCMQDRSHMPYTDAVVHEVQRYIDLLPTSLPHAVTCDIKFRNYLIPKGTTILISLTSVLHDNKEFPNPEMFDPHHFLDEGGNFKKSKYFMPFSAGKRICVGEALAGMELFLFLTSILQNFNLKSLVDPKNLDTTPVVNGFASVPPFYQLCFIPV
Rev-RRE block = HIV Rev-RRE protein-RNA interaction inhibition; P05866; Rev peptide-RRE RNA binding, FRET; inhibition, % at 8 µM; hit rate 0.79% among 97,000;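 active = inhibition above the screen-wide mean plus 3 SD, cut at about 35% in these data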;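 note: 0% = median DMSO wells and 100% = median Neomycin B control wells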
Target sequence (P05866 whole entry, looked up): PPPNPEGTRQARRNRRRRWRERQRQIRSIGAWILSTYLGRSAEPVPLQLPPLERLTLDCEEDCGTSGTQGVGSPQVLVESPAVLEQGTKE
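assay system = Cy5-tagged RRE RNA duplex with fluorescein-tagged Rev peptide | incubation = 5 + 15 min at 25 °C | also added = labelled Rev peptide | measure = % inhibition of FRET ratio versus controls | benchmarks = DMSO wells as 0% and neomycin B wells as 100% inhibition | measured by = FRET fluorescence readout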
CYP2C9 act = CYP2C9 (human) activation; P11712; recombinant CYP2C9, luciferin-H conversion, luminescence; active compounds read high; factor 1 = untreated enzyme, 0 = blocked; activation factor at 5 µM; hit rate 1.4% among 96,000; AID 1024;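 active = activation factor of 2 or more for CYP2C9 at a 5 µM dose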;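 note: 0 = sulfaphenazole-blocked wells and 1 = vehicle-only wells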
An asterisk follows results filed as active; · = no result shown; [ ] = remark or other dose.

SMILES	CYP2C19 act	Cav3 T inh	CYP2C19 inh	CYP2C9 inhib	Rev-RRE block	CYP2C9 act
Cc1ccc(C)c(N2CCN(C(=O)c3ccc(CSc4nc5ccncc5[nH]4)cc3)CC2)c1	·	-1.36	·	·	·	·
CC(C)SCCCOc1ccc(C(C)(C)C)cc1	1	0.639	-4.0	2.9	10.1	1
Cc1cnc(SCCc2ccncc2)nc1C	0.2	0.575	75.8*	44.6	·	0.6
Cc1ccc(NC(=O)C2CCCN(S(=O)(=O)c3cnc[nH]3)C2)cc1F (stereo unspecified)	0.1	0.411	93.9*	86.6*	3.2	0.1
COC(=O)C1=C(C)OC(N)=C(C#N)C1c1c(C)nn(-c2ccccc2)c1Cl (stereo unspecified)	0	-5.13*	97.0*	96.0*	11.3	0
Cc1cc(NC(=O)C2C3C(=O)N(CC4CCCO4)C(C(=O)NCc4ccccc4)C34C=CC2(C)O4)no1 (stereo unspecified)	·	0.265	·	·	-1.3	·
COc1ccc(Nc2nc3ccccc3nc2NS(=O)(=O)c2cccs2)cc1	0.7	-2.58	34.4	87.5*	0.5	0.1
COc1ccc(N2CCN(Cc3nc(N)nc(Nc4ccc(C)c(Cl)c4)n3)CC2)cc1	0.4	-5.2*	59.0*	68.2*	3.7	0.3
Cc1nc(CCNC(=O)COc2ccccc2)cs1	0.7	-1.08	29.5	-6.1	8.2	1.1
Cc1noc(C)c1COC(=O)c1cccc(S(=O)(=O)N2CCCCCC2)c1	0.1	-2.08	90.9*	96.2*	·	0
COc1ccc(C2CCCN2C(=O)c2cccs2)cc1 (stereo unspecified)	0.7	-0.334	32.6	27.4	-0.4	0.7
Brc1ccc(C2=NC(Cc3ccccc3)CO2)cc1 (stereo unspecified)	·	-3.28	·	·	·	·
CCCCCN(C(=O)NC(=O)Nn1cnnc1)S(C)(=O)=O	1	-1.13	-3.4	-8.5	5.3	1.1
Cc1ccc(NC(=O)c2cc(N3C(=O)C4CC=CCC4C3=O)ccc2N2CCCCC2)cc1 (stereo unspecified)	1	-0.512	4.7	-2.0	5.2	1
CCCCCOc1ccc(NC(=O)C(=O)NCCCn2ccnc2)cc1	0.1	2.28	88.6*	83.1*	3.9	0.2
O=C(Nc1cccc(F)c1)c1ccc(S(=O)(=O)N2CCOCC2)cc1	1	-1.04	-2.8	-0.4	6.2	1
CC(C)CC(CO)N1CCN(C(=O)c2ccc(C(C)(C)C)cc2)CCC1=O (stereo unspecified)	·	0.148	·	·	·	·
COC(C[C@H](O)[C@@H](C)[C@H](O)COCc1ccccc1)OC	·	0.52	·	·	·	·
Cc1cc(N2C(=O)CC(C(C)c3ccccc3)C2=O)no1 (stereo unspecified)	·	-0.828	·	·	0.1	·
c1csc(C2C3=C(Nc4ncnn42)c2ccccc2OC3)c1 (stereo unspecified)	0.7	-0.651	29.4	37.3	6.6	0.6
CC(C)(Oc1ccc(Cl)cc1)C(=O)NCCCn1ccnc1	0	0.531	100.1*	87.0*	2.7	0.1
CC(C)N1C(=O)CCC1C(=O)NCCc1ccccc1 (stereo unspecified)	0.9	-0.994	6.9	18.0	2.6	0.8
Oc1ccccc1N=Nc1nc(-c2ccccc2)c(-c2ccccc2)[nH]1	0.8	-0.364	24.3	54.4*	12.4	0.5
Cc1ccc(N2C(=O)c3ccccc3C2Nc2ccccc2F)nc1 (stereo unspecified)	0.6	-2.47	40.6	24.7	9.3	0.8
CN(c1ccccc1)S(=O)(=O)c1ccc(C(=O)Nc2nnc(-c3ccc(F)cc3)o2)cc1	1	-7.52*	4.6	34.0	7.8	0.7
SMILES	CYP2C19 act	Cav3 T inh	CYP2C19 inh	CYP2C9 inhib	Rev-RRE block	CYP2C9 act
CC(C)(C)C(=O)Nc1ccc(Oc2ccc3c(c2)C(=O)N(c2ccc(O)cc2)C3=O)cc1	0.7	0.597	32.1	33.3	-3.3	0.7
NC(=O)c1ccsc1NC(=O)C1CCCCC1	0.4	0.197	62.7*	32.8	3.3	0.7
O=C(O)c1ccc(CSCc2c(F)cccc2Cl)o1	1.1	0.2	-10.5	-11.4	9.3	1.1
Oc1ccc(Br)cc1/C=N/n1cnc2ccccc21	0.9	0.753	6.1	70.9*	5.6	0.3
Cc1ccsc1C1C=C(c2cccc(Br)c2)Nc2ncnn21 (stereo unspecified)	0.4	-4.56	62.4*	62.3*	81.3*[fluorescence artefact?]	0.4
Cc1ccc(NC(=O)CCCCCC2NC(=O)NC2C)cc1 (stereo unspecified)	0.4	0.941	60.6*	-48.4	-0.5	1.5
Cc1ccc(S(=O)(=O)N(C)CC(=O)Nc2ccccc2)cc1	0.4	·	62.8*	-27.4	-2.2	1.3
CCOc1ccccc1OCCOc1ccccc1OC(C)C	0.4	-5.36*	56.0*	10.7	7.7	0.9
O=C(NCc1ccco1)C1CCCN1S(=O)(=O)c1ccc2ccccc2c1 (stereo unspecified)	0.1	1.03	88.4*	-80.5	1.8	1.8
O=C(COc1ccc(N2CC(C(=O)O)CC2=O)cc1)Nc1cccc(C(F)(F)F)c1 (stereo unspecified)	1	1.43	-4.5	-19.8	-1.1	1.2
C=CCOC(=O)C1=C(C)Nc2nnnn2C1c1ccc(OC)cc1OC (stereo unspecified)	0.8	-0.104	20.5	11.6	8.8	0.9
COC(=O)C(CC(=O)c1ccc(Cl)cc1)c1ccc(C(C)C)cc1 (stereo unspecified)	1	·	2.0	-24.9	7.9	1.2
Cc1c(C(=O)N2CCCC2)nnn1-c1nonc1N	0.5	0.0613	52.2*	2.7	21.6	1
O=C(Nc1ccn(Cc2ccccc2F)n1)c1ccc(COc2ccccc2Cl)cc1	0.2	·	79.0*	85.6*	17.9	0.1
CCn1c2ccccc2c2nnc(SCC(=O)NC(CC(C)C)C(=O)OC)nc21 (stereo unspecified)	0	1.08	96.5*	20.8	7.7	0.8
C[C@H]1CC[C@@]2(O[C@H](CCO)C[C@H](O)[C@H]2O)O1	·	0.242	·	·	·	·
Cc1ccc(-n2nc(C)c3c2OC(N)=C(C#N)C3c2ccoc2)cc1 (stereo unspecified)	0.7	-0.00839	25.8	63.5*	10.2	0.4
CC(C)N(Cc1nc(-c2ccccc2)no1)C(=O)CN(C)S(=O)(=O)c1ccccc1	0.2	0.114	79.4*	69.1*	5.1	0.3
Cc1nc(NC(=O)CSc2nnnn2Cc2ccccc2)sc1C	0.2	-1.93	81.4*	51.0*	7.9	0.5
CCO/N=C(/C)c1c(O)c(C)c(-c2ccccc2)n(-c2ccccc2)c1=O	·	-1.22	·	·	2.9	·
